Results pooled from the literature.
Protocols differ between the studies behind these lines.
Mc1r: Melanocyte-stimulating hormone receptor (Mc1r, Mus musculus, UniProt Q01727)
PSMB8: Proteasome subunit beta type-8 (PSMB8, Homo sapiens, UniProt P28062)

Structure (SMILES) | target | observed | mode | technique | notes | quantity | result
N=C(N)NCCC[C@H](NC(=O)[C@H](CC(=O)O)NC(=O)[C@H](Cc1c[nH]c2ccccc12)NC(=O)[C@H](CCCNC(=N)N)NC(=O)[C@H](Cc1ccccc1)NC(=O)[C@H](Cc1c[nH]cn1)NC(=O)CN)C(=O)N[C@@H](Cc1ccccc1)C(=O)NCC(=O)O | Mc1r | reporter gene | agonist |  |  | EC50 | 7.86 µM
Cc1ncc(C(=O)N[C@@H](CC(C)C)C(=O)N[C@@H](CCC2CCCCC2)C(=O)N[C@H](/C=C/S(C)(=O)=O)Cc2ccc(CN)cc2)s1 | PSMB8 | enzyme activity | inhibitor |  | lysate | IC50 | 3.98 µM
CC1=C(/C=C/C(C)=C/C=C/C(C)=C/C=O)C(C)(C)CCC1 | Cellular retinoic acid-binding protein 2 (CRABP2, Homo sapiens, UniProt P29373, L122E/R112L/R133K) | binding |  | fluorescence |  | Kd | 0.00136 µM
CC(C)C[C@H](NC(=O)[C@H](Cc1ccccc1)N=[N+]=[N-])C(=O)N[C@@H](CC(F)(F)F)C(=O)N[C@H](/C=C/S(C)(=O)=O)Cc1ccc(CN)cc1 | PSMB8 | enzyme activity | inhibitor |  | lysate | IC50 | 1.83 µM
N#Cc1ccc(COc2cccc(C3CCN(Cc4nc5ccc(C(=O)O)cc5n4C[C@@H]4CCO4)CC3)n2)c(F)c1 | Glucagon receptor (GCGR, Homo sapiens, UniProt P47871) | cAMP | agonist |  |  | EC50 | > 20 µM
CCCC[C@H](NC(=O)[C@@H](NC(=O)[C@@H](N)Cc1ccc(O)cc1)C(C)C)C(=O)NCC(=O)N[C@@H](Cc1c[nH]cn1)C(=O)N[C@@H](Cc1ccccc1)C(=O)N[C@@H](CCCN=C(N)N)C(=O)N[C@@H](Cc1c[nH]c2ccccc12)C(=O)N[C@@H](CC(=O)O)C(=O)N[C@@H](CCCN=C(N)N)C(=O)N[C@@H](Cc1ccccc1)C(=O)NCC(=O)O | Mc1r | reporter gene | agonist |  |  | EC50 | 0.39 µM
Cc1ncc(C(=O)N[C@@H](CCC2CCCCC2)C(=O)N[C@@H](CC(C)C)C(=O)N[C@H](/C=C/S(C)(=O)=O)Cc2ccc(CN)cc2)s1 | PSMB8 | enzyme activity | inhibitor |  | lysate | IC50 | 0.41 µM
CSCC[C@H](NC(=O)[C@@H](NC(=O)[C@@H](N)Cc1ccc(O)cc1)C(C)C)C(=O)NCC(=O)O | Mc1r | reporter gene | agonist |  |  | EC50 | > 100 µM
CCOc1ccc2c(-c3cc(C)nc(Nc4cc(OC)cc(C(F)(F)F)c4)n3)cnn2n1 | Homeodomain-interacting protein kinase 2 (HIPK2, Homo sapiens, UniProt Q9H2X6) | enzyme activity | inhibitor |  |  | IC50 | > 10 µM
